ChEMBL document CHEMBL1800019, “Highly potent activity of (1R,2R,6S)-3-methyl-6-(prop-1-en-2-yl)cyclohex-3-ene-1,2-diol in animal models of Parkinson's disease” (2011)
The source made the active and inactive calls. The calls are words filed in the database; no cut-off is given here.

Experiments:
[1] = test system: Mus musculus; assay: Antiparkinsonian effect against MPTP-induced hypokinesia in C57/BL6 mouse assessed as number of locomotory acts at 20 mg/kg, po administered 15 mins after 30 mg/kg, ip MPTP challenge measured after 1.5 hrs of compound administration for 2 mins (reference value: 84.1 +/- 1.9 locomotor acts); format: functional, C57Bl/6
In short: (§1)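 Male C57BL/6 mice (25–30 g) were given MPTP 0.17 mmol/kg (30 mg/kg) ip and, 15 min later, test agent 0.12 mmol/kg (20 mg/kg) po. Controls received saline. An open-field test (Tru Scan) was run 1.5 h after MPTP for 2 min, recording acts, locomotion time, distance, speed, upright postures and explored holes.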

[2] = test system: Mus musculus; assay: Antiparkinsonian effect against MPTP-induced hypokinesia in C57/BL6 mouse assessed as time of locomotory activity at 20 mg/kg, po administered 15 mins after 30 mg/kg, ip MPTP challenge measured after 1.5 hrs of compound administration for 2 mins (reference value: 58.3 +/- 3.9 sec); format: functional, C57Bl/6; in short: as §1
[3] = test system: Mus musculus; assay: Antiparkinsonian effect against MPTP-induced hypokinesia in C57/BL6 mouse assessed as movement distance at 20 mg/kg, po administered 15 mins after 30 mg/kg, ip MPTP challenge […] for 2 mins (reference value: 276.8 +/- 27.8 cm); format: functional, C57Bl/6
[4] = test system: Mus musculus; assay: Antiparkinsonian effect against MPTP-induced hypokinesia in C57/BL6 mouse assessed as movement speed at 20 mg/kg, po administered 15 mins after 30 mg/kg, ip MPTP challenge measured after 1.5 hrs of compound administration for 2 mins (reference value: 2.3 +/- 0.2 cm/s); format: functional, C57Bl/6; in short: as §1
[5] = test system: Mus musculus; assay: Antiparkinsonian effect against MPTP-induced hypokinesia in C57/BL6 mouse assessed as number of holes explored at 20 mg/kg, po administered 15 mins after 30 mg/kg, ip MPTP challenge measured after 1.5 hrs of compound administration for 2 mins (reference value: 15.6 +/- 3.3 holes explored); format: functional, C57Bl/6; in short: as §1
[6] = test system: Mus musculus; assay: Antiparkinsonian effect against MPTP-induced hypokinesia in C57/BL6 mouse assessed as number of upright postures at 20 mg/kg, po administered 15 mins after 30 mg/kg, ip MPTP challenge measured after 1.5 hrs of compound administration for 2 mins (reference value: 6.5 +/- 1.3 upright postures); format: functional, C57Bl/6; in short: as §1
[7] = test system: Rattus norvegicus; assay: Inhibition of haloperidol-induced catalepsy in Wistar rat at 20 mg/kg, po administered 10 mins before haloperidol challenge measured for 30 to 240 mins; format: functional, organism-based; set-up: dose 20 mg/kg
In short: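 Male Wistar rats (six per group) were dosed po with 0.12 mmol/kg (20 mg/kg), and 10 min later received haloperidol 4.0 μmol/kg (1.5 mg/kg) ip in saline. Controls received haloperidol only. Immobility time on parallel bars was recorded at 30, 60, 120, 180 and 240 min at rt. Total catalepsy duration and % cataleptic animals were scored.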

[8] = test system: Mus musculus; assay: Antiparkinsonian effect against MPTP-induced hypokinesia in C57/BL6 mouse assessed as number of locomotory acts at 20 mg/kg, po administered 24 hrs after 4 X 20 mg/kg, ip MPTP challenge measured after 2 hrs of compound administration for 2 mins (reference value: 73.3 +/- 2.3 locomotor acts); format: functional, C57Bl/6
[9] = test system: Mus musculus; assay: Antiparkinsonian effect against MPTP-induced hypokinesia in C57/BL6 mouse assessed as time of locomotory activity at 20 mg/kg, po administered 24 hrs after 4 X 20 mg/kg, ip MPTP challenge measured after 2 hrs of compound administration for 2 mins (reference value: 90.0 +/- 1.4 sec); format: functional, C57Bl/6
[10] = test system: Mus musculus; assay: Antiparkinsonian effect against MPTP-induced hypokinesia in C57/BL6 mouse assessed as movement distance at 20 mg/kg, po administered 24 hrs after 4 X 20 mg/kg, ip MPTP challenge measured after 2 hrs of compound administration for 2 mins (reference value: 556.7 +/- 19.6 cm); format: functional, C57Bl/6
[11] = test system: Mus musculus; assay: Antiparkinsonian effect against MPTP-induced hypokinesia in C57/BL6 mouse assessed as movement speed at 20 mg/kg, po administered 24 hrs after 4 X 20 mg/kg, ip MPTP challenge measured after 2 hrs of compound administration for 2 mins (reference value: 4.6 +/- 0.2 cm/s); format: functional, C57Bl/6
[12] = test system: Mus musculus; assay: Antiparkinsonian effect against MPTP-induced hypokinesia in C57/BL6 mouse assessed as number of holes explored at 20 mg/kg, po administered 24 hrs after 4 X 20 mg/kg, ip MPTP challenge measured after 2 hrs of compound administration for 2 mins (reference value: 4.1 +/- 1.1 holes explored); format: functional, C57Bl/6
[13] = test system: Mus musculus; assay: Antiparkinsonian effect against MPTP-induced hypokinesia in C57/BL6 mouse assessed as number of upright postures at 20 mg/kg, po administered 24 hrs after 4 X 20 mg/kg, ip MPTP challenge measured after 2 hrs of compound administration for 2 mins (reference value: 24.9 +/- 3.3 upright postures); format: functional, C57Bl/6
[14] = test system: Rattus norvegicus; assay: Antiparkinsonian effect against MPTP-induced hypokinesia in Wistar rat assessed as number of locomotory acts at 20 mg/kg, po administered 30 days post 20 mg/kg, ip MPTP challenge measured on 30th day 2 hrs post compound administration for 2 mins (reference value: 80.3 +/- 2.5 locomotor acts); format: functional
[15] = test system: Rattus norvegicus; assay: Antiparkinsonian effect against MPTP-induced hypokinesia in Wistar rat assessed as movement speed at 20 mg/kg, po administered 30 days post ip MPTP challenge measured on 30th day 2 hrs post compound administration for 2 mins (reference value: 3.0 +/- 0.2 cm/s)
[16] = test system: Rattus norvegicus; assay: Antiparkinsonian effect against MPTP-induced hypokinesia in Wistar rat assessed as movement distance at 20 mg/kg, po administered 30 days post ip MPTP challenge measured on 30th day 2 hrs post compound administration for 2 mins (reference value: 367 +/- 21.2 cm)
[17] = test system: Rattus norvegicus; assay: Antiparkinsonian effect against MPTP-induced hypokinesia in Wistar rat assessed as number of holes explored at 20 mg/kg, po administered 30 days post ip MPTP challenge measured on 30th day 2 hrs post compound administration for 2 mins (reference value: 4.6 +/- 0.9 holes explored)
[18] = test system: Rattus norvegicus; assay: Antiparkinsonian effect against MPTP-induced hypokinesia in Wistar rat assessed as time of locomotory activity at 20 mg/kg, po administered 30 days post 40 mg/kg, ip MPTP challenge measured on 30th day 2 hrs post compound administration for 2 mins (reference value: 69.7 +/- 2.1 sec)
[19] = test system: Rattus norvegicus; assay: Antiparkinsonian effect against MPTP-induced hypokinesia in Wistar rat assessed as number of upright postures at 20 mg/kg, po administered 30 days post 40 mg/kg, ip MPTP challenge measured on 30th day 2 hrs post compound administration for 2 mins (reference value: 14.6 +/- 1.8 upright postures)
[20] = test system: Rattus norvegicus; assay: Antiparkinsonian effect against MPTP-induced hypokinesia in Wistar rat assessed as time of locomotory activity at 10 mg/kg, po administered 30 days post 20 mg/kg, ip MPTP challenge measured on 30th day 2 hrs post compound administration for 2 mins (reference value: 69.7 +/- 2.1s); format: functional
[21] = test system: Rattus norvegicus; assay: Antiparkinsonian effect against MPTP-induced hypokinesia in Wistar rat assessed as movement distance at 10 mg/kg, po administered 30 days post 20 mg/kg, ip MPTP challenge measured on 30th day 2 hrs post compound administration for 2 mins (reference value: 367 +/- 21.2 cm); format: functional
[22] = test system: Rattus norvegicus; assay: Antiparkinsonian effect against MPTP-induced hypokinesia in Wistar rat assessed as number of holes explored at 10 mg/kg, po administered 30 days post 20 mg/kg, ip MPTP challenge measured on 30th day 2 hrs post compound administration for 2 mins (reference value: 4.6 +/- 0.9 holes explored); format: functional
[23] = test system: Rattus norvegicus; assay: Antiparkinsonian effect against MPTP-induced hypokinesia in Wistar rat assessed as number of upright postures at 10 mg/kg, po administered 30 days post 20 mg/kg, ip MPTP challenge measured on 30th day 2 hrs post compound administration for 2 mins (reference value: 14.6 +/- 1.8 upright postures); format: functional
[24] = test system: Rattus norvegicus; assay: Antiparkinsonian effect against MPTP-induced hypokinesia in Wistar rat assessed as number of locomotory acts at 10 mg/kg, po administered 30 days post 40 mg/kg, ip MPTP challenge measured on 30th day 2 hrs post compound administration for 2 mins (reference value: 80.3 +/- 2.5 locomotor acts)

SMILES	Activity [1]	Time [2] [s]	Movement distance [3] [cm]	Activity [4] [cm/s]	Activity [5]	Activity [6]	also measured
C=C(C)[C@H]1CC=C(C)[C@@H](O)[C@H]1O	82.4	56.6	257.7	2.1	8.1	7.9	
C=C(C)[C@H]1CC=C(C)[C@@H](O)[C@@H]1O	65.5	46.9	158.8	1.3	3.9	4.7	
C=C(C)[C@H]1CC=C(C)[C@H](O)[C@@H]1O	80.2	55.6	245.9	1.2	14.4	3.1	
C=C(C)[C@@H]1CC=C(C)[C@@H](O)[C@@H]1O	78.6	64	332.6	2.7	13.1	3.2	inhibition [7]: Active; Activity [8]: 80.5; Time [9]: 74.8 s; Activity [10]: 439.6 cm; Activity [11]: 3.6 cm/s; Activity [12]: 6.5; Activity [13]: 14.8; Activity [14]: 81.9; Activity [15]: 2.5 cm/s; Activity [16]: 305.6 cm; Activity [17]: 4.3; Time [18]: 62.6 s; Activity [19]: 10.7
N[C@@H](Cc1ccc(O)c(O)c1)C(=O)O [LEVODOPA]							Time [20]: 65.1 s; Activity [21]: 316.8 cm; Activity [22]: 4.6; Activity [23]: 9.6; Activity [24]: 86
C=C(C)[C@@H]1CC=C(C)[C@H](O)[C@H]1O	77.4	55.7	253.3	2.1	8.1	10.3	
C=C(C)[C@@H]1CC=C(C)[C@H](O)[C@@H]1O	28.5	15	55.9	0.4	0.9	1.7	
C=C(C)[C@H]1CC=C(C)[C@H](O)[C@H]1O	57.9	34.9	147.8	1.1	4.4	2.5	
C=C(C)[C@@H]1CC=C(C)[C@@H](O)[C@H]1O	64.9	45.5	212.4	1.7	3.5	4	
